Reference: ChEMBL document CHEMBL5247621, “From dopamine 4 to sigma 1: Synthesis, SAR and biological characterization of a piperidine scaffold of σ1 modulators” (Eur J Med Chem, 2022)
Blank lines part the entries; values can stand above or below the molecule they belong to.

Experiments:
[1] = molecular target: T1, Sigma non-opioid intracellular receptor 1 (Homo sapiens, UniProt Q99720); experiment: Displacement of [3H] Pentazocine from sigma 1 receptor in HEK293 cell membrane; format: cell membranes; details: read-out: Ki
T1 sequence (Q99720 whole entry): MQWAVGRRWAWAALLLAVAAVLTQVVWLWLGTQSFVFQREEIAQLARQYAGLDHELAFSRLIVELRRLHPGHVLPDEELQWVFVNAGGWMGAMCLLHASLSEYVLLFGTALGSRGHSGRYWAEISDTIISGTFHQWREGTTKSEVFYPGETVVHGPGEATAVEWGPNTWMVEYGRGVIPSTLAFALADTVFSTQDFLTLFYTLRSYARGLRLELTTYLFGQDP

[2] = molecular target: T2, D(4) dopamine receptor (Homo sapiens, UniProt P21917); experiment: Displacement of [3H]N-methylspiperone from D4 receptor in HEK293 cell membrane; format: cell membranes; details: read-out: Ki
T2 sequence (P21917 whole entry): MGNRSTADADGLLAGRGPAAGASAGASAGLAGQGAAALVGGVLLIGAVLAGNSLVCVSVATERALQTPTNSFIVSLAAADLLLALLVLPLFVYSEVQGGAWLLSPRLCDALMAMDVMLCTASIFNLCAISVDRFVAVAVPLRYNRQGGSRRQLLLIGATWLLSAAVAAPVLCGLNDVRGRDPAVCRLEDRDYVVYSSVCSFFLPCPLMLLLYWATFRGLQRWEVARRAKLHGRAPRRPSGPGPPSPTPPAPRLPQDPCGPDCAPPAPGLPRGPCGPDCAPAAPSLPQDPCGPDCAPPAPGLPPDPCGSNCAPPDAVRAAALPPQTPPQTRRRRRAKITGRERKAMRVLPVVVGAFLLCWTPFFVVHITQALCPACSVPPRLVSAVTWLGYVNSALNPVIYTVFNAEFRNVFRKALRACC

[3] = molecular target: T1, Sigma non-opioid intracellular receptor 1; experiment: Binding affinity to sigma 1 receptor in human Jurkat cells; format: cell-based
[4] = molecular target: Sigma intracellular receptor 2 (Homo sapiens, UniProt Q5BJF2); experiment: Displacement of [3H]DTG from sigma-2 receptor in HEK293 cell membrane assessed as inhibition constant; format: cell membranes
Sequence of Sigma intracellular receptor 2 (Q5BJF2 whole entry): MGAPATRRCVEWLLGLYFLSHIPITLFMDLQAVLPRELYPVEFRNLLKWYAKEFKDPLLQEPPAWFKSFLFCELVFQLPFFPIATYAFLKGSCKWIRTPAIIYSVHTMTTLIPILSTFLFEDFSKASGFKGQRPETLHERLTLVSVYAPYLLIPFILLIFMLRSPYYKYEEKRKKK
How it was run: (§1)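 Competitive radioligand binding in membranes harvested from HEK293 cells, with one radioligand per target: [3H]N-methylspiperone for D2, D3 and D4; [3H]SCH23390 for D1 and D5; [3H]pentazocine for σ1; [3H]DTG for σ2. Ki derived from inhibition of binding, each run in triplicate.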

[5] = molecular target: D(1B) dopamine receptor (Homo sapiens, UniProt P21918); experiment: Displacement of [3H]SCH23390 from D5 receptor in HEK293 cell membrane assessed as inhibition constant; format: cell membranes; how it was run: as §1
Sequence of D(1B) dopamine receptor (P21918 whole entry): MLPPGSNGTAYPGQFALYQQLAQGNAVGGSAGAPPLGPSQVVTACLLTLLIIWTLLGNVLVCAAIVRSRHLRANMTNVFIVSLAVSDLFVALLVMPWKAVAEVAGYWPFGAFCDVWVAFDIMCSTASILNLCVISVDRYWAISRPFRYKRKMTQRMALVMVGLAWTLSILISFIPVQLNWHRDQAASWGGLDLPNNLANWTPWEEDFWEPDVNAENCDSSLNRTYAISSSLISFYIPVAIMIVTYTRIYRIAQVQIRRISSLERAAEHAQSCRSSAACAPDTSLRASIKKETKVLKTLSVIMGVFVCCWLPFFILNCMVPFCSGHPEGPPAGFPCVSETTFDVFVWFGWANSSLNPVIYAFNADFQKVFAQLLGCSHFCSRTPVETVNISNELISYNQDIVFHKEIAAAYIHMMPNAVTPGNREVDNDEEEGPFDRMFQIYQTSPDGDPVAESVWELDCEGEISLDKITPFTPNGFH

[6] = molecular target: D(1A) dopamine receptor (Homo sapiens, UniProt P21728); experiment: Displacement of [3H]SCH23390 from D1 receptor in HEK293 cell membrane assessed as inhibition constant; format: cell membranes; how it was run: as §1
Sequence of D(1A) dopamine receptor (P21728 whole entry): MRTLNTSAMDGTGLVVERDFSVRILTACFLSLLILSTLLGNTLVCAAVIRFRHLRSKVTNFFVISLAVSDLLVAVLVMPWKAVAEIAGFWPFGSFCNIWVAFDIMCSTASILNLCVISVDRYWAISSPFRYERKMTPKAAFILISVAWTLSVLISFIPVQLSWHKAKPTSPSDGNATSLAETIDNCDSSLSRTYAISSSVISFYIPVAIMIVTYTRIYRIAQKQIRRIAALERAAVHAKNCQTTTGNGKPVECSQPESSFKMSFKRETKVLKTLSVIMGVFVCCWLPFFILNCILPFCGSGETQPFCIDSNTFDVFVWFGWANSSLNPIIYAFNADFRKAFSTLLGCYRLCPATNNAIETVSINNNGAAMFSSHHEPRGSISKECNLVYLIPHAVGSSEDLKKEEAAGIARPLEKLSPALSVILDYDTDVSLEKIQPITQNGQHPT

[7] = Half life in mouse plasma at 5 mg/kg, ip measured after 24 hrs; format: ADME, organism-based; details: in vivo
How it was run: (§2)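 Discrete mouse study, single intraperitoneal dose of 5 mg/kg in 10% DMSO/10% Cremophor EL/30% PEG400/50% water. Plasma and brain concentrations followed over 24 h. Parameters estimated by non-compartmental analysis.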

[8] = Half life in mouse brain at 5 mg/kg, ip measured after 24 hrs; format: ADME, organism-based; details: in vivo; how it was run: as §2
[9] = Mean residence time in mouse plasma at 5 mg/kg, ip measured after 24 hrs; format: ADME, organism-based; details: in vivo; how it was run: as §2
[10] = Mean residence time in mouse brain at 5 mg/kg, ip measured after 24 hrs; format: ADME, organism-based; details: in vivo; how it was run: as §2
[11] = Tmax in mouse plasma at 5 mg/kg, ip measured after 24 hrs; format: ADME, organism-based; details: in vivo; how it was run: as §2
[12] = Tmax in mouse brain at 5 mg/kg, ip measured after 24 hrs; format: ADME, organism-based; details: in vivo; how it was run: as §2
[13] = Cmax in mouse plasma at 5 mg/kg, ip measured after 24 hrs; format: ADME, organism-based; design: dose 5 mg/kg, time 24 hrs, route ip; details: in vivo; how it was run: as §2
[14] = Cmax in mouse brain at 5 mg/kg, ip measured after 24 hrs; format: ADME, organism-based; design: time 24 hrs, dose 5 mg/kg, route ip; how it was run: as §2
[15] = AUC(infinity) in mouse plasma at 5 mg/kg, ip measured after 24 hrs; format: ADME, organism-based; design: dose 5 mg/kg, time 24 hrs, route ip; details: in vivo; how it was run: as §2
[16] = AUC(infinity) in mouse brain at 5 mg/kg, ip measured after 24 hrs; format: ADME, organism-based; design: dose 5 mg/kg, time 24 hrs, route ip; how it was run: as §2
[17] = Ratio of total drug concentration in mouse brain to plasma at 5 mg/kg, ip measured after 1 hr; format: ADME, organism-based
How it was run: (§3)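 Mice received 5 mg/kg IP in 10% DMSO/10% Cremophor EL/30% PEG400/50% water. Kp is total brain concentration divided by total plasma concentration, taken at 1 h and 5 h post-dose.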

[18] = Ratio of free drug concentration in mouse brain to plasma at 5 mg/kg, ip measured after 1 hr; format: ADME, organism-based
How it was run: (§4)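 Mice received 5 mg/kg IP in 10% DMSO/10% Cremophor EL/30% PEG400/50% water. Kp,uu is free brain over free plasma concentration at 1 h and 5 h. Free levels are corrected with unbound fractions measured in mouse plasma protein binding and in mouse brain homogenate binding.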

[19] = Ratio of free drug concentration in mouse brain to plasma at 5 mg/kg, ip measured after 5 hrs; format: ADME, organism-based; details: read-out: K(p,uu,brain); how it was run: as §4
[20] = molecular target: T3, D(4) dopamine receptor (Homo sapiens) (UniProt P21917); experiment: Displacement of [3H]N-methylspiperone from D4 receptor in HEK293 cell membrane assessed as inhibition constant at 10 uM relative to control; format: cell membranes; design: scale not given: the % may be the effect or the level left
T3 sequence (whole entry): T2 sequence (P21917 whole entry)

[21] = Plasma protein binding in human assessed as unbound fraction; format: ADME, cell-free
How it was run: (§5)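 Plasma protein binding by equilibrium dialysis in human or mouse plasma, reported as fraction unbound (fu).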

[22] = Plasma protein binding in mouse assessed as unbound fraction; format: ADME; how it was run: as §5
[23] = molecular target: D(2) dopamine receptor (Homo sapiens, UniProt P14416); experiment: Displacement of [3H]N-methylspiperone from D2 receptor in HEK293 cell membrane assessed as inhibition constant; format: cell membranes; how it was run: as §1
Sequence of D(2) dopamine receptor (P14416 whole entry): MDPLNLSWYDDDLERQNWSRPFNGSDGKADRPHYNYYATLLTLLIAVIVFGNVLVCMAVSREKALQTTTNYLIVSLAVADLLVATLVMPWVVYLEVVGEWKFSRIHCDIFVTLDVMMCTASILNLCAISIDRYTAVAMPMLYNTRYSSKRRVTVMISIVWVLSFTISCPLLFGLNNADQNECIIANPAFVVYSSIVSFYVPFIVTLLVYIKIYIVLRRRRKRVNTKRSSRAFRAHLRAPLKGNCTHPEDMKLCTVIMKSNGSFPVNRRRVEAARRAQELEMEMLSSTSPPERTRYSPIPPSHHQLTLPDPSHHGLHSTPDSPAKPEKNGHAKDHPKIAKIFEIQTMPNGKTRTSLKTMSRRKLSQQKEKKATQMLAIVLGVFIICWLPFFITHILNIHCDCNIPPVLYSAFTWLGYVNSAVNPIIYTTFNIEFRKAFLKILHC

[24] = molecular target: D(3) dopamine receptor (Homo sapiens, UniProt P35462); experiment: Displacement of [3H]N-methylspiperone from D3 receptor in HEK293 cell membrane assessed as inhibition constant; format: cell membranes; how it was run: as §1
Sequence of D(3) dopamine receptor (P35462 whole entry): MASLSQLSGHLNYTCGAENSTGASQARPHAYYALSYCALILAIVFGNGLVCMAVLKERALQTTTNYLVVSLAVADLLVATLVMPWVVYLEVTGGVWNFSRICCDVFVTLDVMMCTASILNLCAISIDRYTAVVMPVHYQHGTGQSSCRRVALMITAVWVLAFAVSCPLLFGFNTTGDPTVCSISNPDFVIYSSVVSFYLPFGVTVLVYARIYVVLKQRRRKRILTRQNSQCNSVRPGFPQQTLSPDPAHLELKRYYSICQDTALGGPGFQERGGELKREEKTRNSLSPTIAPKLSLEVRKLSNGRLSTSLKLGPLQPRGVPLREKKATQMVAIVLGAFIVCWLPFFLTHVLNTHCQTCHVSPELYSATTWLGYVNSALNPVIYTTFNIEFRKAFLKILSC

[25] = Intrinsic clearance in human liver microsomes; format: ADME, Microsome; details: read-out: CLH
How it was run: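 Intrinsic clearance measured in human liver microsomes. Hepatic clearance predicted from it with the well-stirred organ model, binding terms excluded.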

[26] = Ratio of total drug concentration in mouse brain to plasma at 5 mg/kg, ip measured after 5 hrs; format: ADME, organism-based; how it was run: as §3

Ki [1]: 490 nM | Ki [2]: 1210 nM
Compound: Fc1cccc(CO[C@H]2CCCN(Cc3cn4ccccc4n3)C2)c1

Ki [1]: 12 nM
Compound: Cn1cnc2cc(CN3CCC(OCc4cccc(C(F)(F)F)c4)CC3)ccc21

Ki [1]: 41 nM | Ki [2]: 5 nM
Compound: COc1ccc(CN2CCO[C@H](COc3ccccc3)C2)cc1F

Ki [1]: 2.3 nM
Compound: Fc1cc(COC2CCN(Cc3cn4ccccc4n3)CC2)ccc1Cl

Ki [1]: 8.3 nM | Ki [3]: 12 nM | Ki [4]: 166 nM | Ki [5]: > 10000 nM | Ki [6]: > 10000 nM | t1/2 [7]: 2.14 h | t1/2 [8]: 9.11 h | MRT [9]: 2.12 h | MRT [10]: 8.43 h | Tmax [11]: 0.28 h | Tmax [12]: 0.56 h | Cmax [13]: 527 ng/mL | Cmax [14]: 860 ng/mL | AUC [15]: 952 ng·h/mL | AUC(0-inf) [16]: 4560 ng·h/mL | Kp [17]: 2.78 | K(p,uu,brain) [18]: 1.59 | Kp uu at 5 h [19]: 6.44
Compound: Fc1ccc(COC2CCN(Cc3ccc4[nH]cnc4c3)CC2)cc1F

Ki [1]: 37 nM | Activity [20]: 65% | Ki [4]: 239 nM | Fu [21]: 4.3% | Ki [6]: > 10000 nM | Fu [22]: 8.8%
Compound: Cc1ccccc1CO[C@H]1CCCN(Cc2ccc3c(cnn3C)c2)C1

Ki [1]: 44 nM | Ki [2]: 3.3 nM
Compound: c1ccc(OC[C@@H]2CN(Cc3ccc4[nH]ccc4c3)CCO2)cc1

Ki [1]: 1280 nM | Activity [20]: 23%
Compound: Cc1cccc(CO[C@H]2CCCN(Cc3ccc4c(cnn4C)c3)C2)n1

Ki [1]: 388 nM | Ki [2]: 169 nM
Compound: Cc1csc(OC[C@@H]2CN(Cc3cc4ccc(Cl)cc4[nH]3)CCO2)n1

Ki [1]: 8.1 nM | Fu [21]: < 0.3%
Compound: Fc1ccc(COC2CCN(Cc3cc4ccc(Cl)cc4[nH]3)CC2)cc1F

Ki [1]: 143 nM
Compound: Fc1ccc(COC2CCN(Cc3ncc4ccccn34)CC2)cc1F

Ki [4]: 73 nM | Ki [5]: > 10000 nM | Ki [6]: > 10000 nM
Compound: FC(F)(F)c1cccc(COC2CCN(Cc3ccc4[nH]cnc4c3)CC2)c1

Ki [1]: 52 nM
Compound: Cc1cccc(CO[C@H]2CCCN(Cc3cc4ccc(Cl)cc4[nH]3)C2)n1

Ki [1]: 503 nM | Activity [20]: 60%
Compound: Cc1ccccc1CO[C@H]1CCCN(Cc2cn3ccccc3n2)C1

Ki [1]: 7.1 nM | Activity [20]: 39% | Ki [4]: 30 nM | Ki [23]: > 10000 nM | Ki [24]: 345 nM | Ki [5]: > 10000 nM | Ki [6]: 1530 nM
Compound: Fc1ccc(CN2CCCC3(CCN(Cc4cc5ccc(Cl)cc5[nH]4)C3)C2)cc1F (stereo not given)

Ki [1]: 0.7 nM | CLint scaled [25]: 26.3 mL/min/kg | Fu [21]: 7% | Fu [22]: 6.5%
Compound: Fc1cc(COC2CCN(Cc3ccc4[nH]ncc4c3)CC2)ccc1Cl

Ki [1]: 3.1 nM | Ki [2]: 1160 nM | Ki [3]: 3.9 nM | Ki [4]: 70 nM | Ki [6]: > 10000 nM | t1/2 [7]: 3.68 h | t1/2 [8]: 6.88 h | MRT [9]: 4.54 h | MRT [10]: 8.3 h | Tmax [11]: 0.67 h | Tmax [12]: 1.67 h | Cmax [13]: 401 ng/mL | Cmax [14]: 1890 ng/mL | AUC [15]: 2225 ng·h/mL | AUC(0-inf) [16]: 13900 ng·h/mL | Kp [17]: 4.94 | Kp at 5 h [26]: 2.4 | K(p,uu,brain) [18]: 2.43 | Kp uu at 5 h [19]: 4.88
Compound: Fc1cc(COC2CCN(Cc3ccc4[nH]cnc4c3)CC2)ccc1Cl
